{"source": "ChEMBL document CHEMBL4382192", "about": "“Discovery of a potent dual ALK and EGFR T790M inhibitor” (Eur J Med Chem, 2017)", "key": {"[1]": {"biological_target": "Serine/threonine-protein kinase RIO2 (Homo sapiens) (UniProt Q9BVS4)", "assay": "Binding affinity to wild-type human partial length RIOK2 (M1 to D313 residues) expressed in mammalian expression system assessed as residual binding level at 1 uM by Kinomescan method relative to control"}, "[2]": {"biological_target": "Phosphatidylinositol 4,5-bisphosphate 3-kinase catalytic subunit alpha isoform (Homo sapiens) (UniProt P42336)", "sequence (P42336 whole entry, the tested form may be a part, canonical isoform)": "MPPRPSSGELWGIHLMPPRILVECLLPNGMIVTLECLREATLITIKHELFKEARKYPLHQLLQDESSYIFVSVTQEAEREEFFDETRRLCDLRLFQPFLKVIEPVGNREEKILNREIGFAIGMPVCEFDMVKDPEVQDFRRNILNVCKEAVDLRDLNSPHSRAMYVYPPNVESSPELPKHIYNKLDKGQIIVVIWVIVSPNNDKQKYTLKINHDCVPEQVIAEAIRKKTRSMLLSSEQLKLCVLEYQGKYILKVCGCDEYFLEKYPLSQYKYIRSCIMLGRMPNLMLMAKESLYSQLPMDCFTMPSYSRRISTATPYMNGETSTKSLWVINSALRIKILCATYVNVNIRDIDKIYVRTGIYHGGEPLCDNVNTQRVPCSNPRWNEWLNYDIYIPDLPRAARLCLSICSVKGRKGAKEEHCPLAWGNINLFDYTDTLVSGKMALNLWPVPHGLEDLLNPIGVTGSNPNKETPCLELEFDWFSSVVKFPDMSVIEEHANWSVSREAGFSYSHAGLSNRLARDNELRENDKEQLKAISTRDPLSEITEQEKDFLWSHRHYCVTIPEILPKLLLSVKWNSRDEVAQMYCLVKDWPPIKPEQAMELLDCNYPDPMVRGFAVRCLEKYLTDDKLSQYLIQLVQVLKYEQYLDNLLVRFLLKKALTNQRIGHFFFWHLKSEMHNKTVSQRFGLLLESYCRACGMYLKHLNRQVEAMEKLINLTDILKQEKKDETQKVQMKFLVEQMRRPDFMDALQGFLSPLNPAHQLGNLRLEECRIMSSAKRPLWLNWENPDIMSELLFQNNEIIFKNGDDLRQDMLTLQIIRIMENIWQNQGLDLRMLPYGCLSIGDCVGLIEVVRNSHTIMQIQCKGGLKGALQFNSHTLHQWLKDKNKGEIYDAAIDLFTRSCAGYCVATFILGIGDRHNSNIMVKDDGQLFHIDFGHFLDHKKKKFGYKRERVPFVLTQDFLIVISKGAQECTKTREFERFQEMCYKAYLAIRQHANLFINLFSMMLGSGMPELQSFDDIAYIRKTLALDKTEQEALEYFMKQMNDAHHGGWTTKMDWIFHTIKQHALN", "assay": "Binding affinity to wild-type human partial length PIK3CA (R108 to N1068 residues) expressed in mammalian expression system assessed as residual binding level at 1 uM by Kinomescan method relative to control"}, "[3]": {"biological_target": "Hepatocyte growth factor receptor (Homo sapiens) (UniProt P08581)", "assay": "Binding affinity to wild-type human partial length MET (D1010 to S1367 residues) expressed in bacterial expression system assessed as residual binding level at 1 uM by Kinomescan method relative to control"}, "[4]": {"biological_target": "Serine/threonine-protein kinase Nek9 (Homo sapiens) (UniProt Q8TD19)", "assay": "Binding affinity to wild-type human partial length NEK9 (P32 to R328 residues) expressed in bacterial expression system assessed as residual binding level at 1 uM by Kinomescan method relative to control"}, "[5]": {"biological_target": "Epidermal growth factor receptor (Homo sapiens) (UniProt P00533)", "sequence (P00533 whole entry, the tested form may be a part)": "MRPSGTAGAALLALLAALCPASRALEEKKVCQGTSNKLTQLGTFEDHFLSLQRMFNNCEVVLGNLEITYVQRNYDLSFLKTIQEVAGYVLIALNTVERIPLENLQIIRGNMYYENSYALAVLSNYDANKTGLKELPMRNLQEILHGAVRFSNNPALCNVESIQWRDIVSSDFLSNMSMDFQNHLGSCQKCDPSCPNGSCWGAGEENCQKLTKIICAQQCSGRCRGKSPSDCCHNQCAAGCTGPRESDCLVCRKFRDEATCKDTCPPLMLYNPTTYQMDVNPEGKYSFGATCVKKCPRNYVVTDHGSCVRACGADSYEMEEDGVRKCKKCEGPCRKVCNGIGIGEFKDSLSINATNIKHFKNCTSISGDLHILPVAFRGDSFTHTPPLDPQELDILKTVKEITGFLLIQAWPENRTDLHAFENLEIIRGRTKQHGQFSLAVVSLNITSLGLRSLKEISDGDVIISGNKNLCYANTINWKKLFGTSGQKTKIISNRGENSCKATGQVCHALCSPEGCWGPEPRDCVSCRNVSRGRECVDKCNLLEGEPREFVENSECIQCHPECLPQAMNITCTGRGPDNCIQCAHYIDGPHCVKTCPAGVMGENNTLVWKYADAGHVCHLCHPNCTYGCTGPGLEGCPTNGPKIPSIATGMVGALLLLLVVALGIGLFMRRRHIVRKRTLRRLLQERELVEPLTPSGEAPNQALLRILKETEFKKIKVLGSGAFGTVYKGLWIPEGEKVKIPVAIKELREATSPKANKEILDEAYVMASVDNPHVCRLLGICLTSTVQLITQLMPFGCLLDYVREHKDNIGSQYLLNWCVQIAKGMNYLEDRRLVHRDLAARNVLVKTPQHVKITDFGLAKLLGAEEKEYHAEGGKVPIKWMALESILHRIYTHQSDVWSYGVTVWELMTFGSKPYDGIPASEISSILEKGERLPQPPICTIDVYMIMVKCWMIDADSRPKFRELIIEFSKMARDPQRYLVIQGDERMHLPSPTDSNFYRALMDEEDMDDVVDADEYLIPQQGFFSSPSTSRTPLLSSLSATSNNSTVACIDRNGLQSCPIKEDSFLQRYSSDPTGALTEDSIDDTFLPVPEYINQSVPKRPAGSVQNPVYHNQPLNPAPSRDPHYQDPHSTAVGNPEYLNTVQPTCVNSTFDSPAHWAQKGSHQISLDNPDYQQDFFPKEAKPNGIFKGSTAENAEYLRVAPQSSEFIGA", "assay": "Binding affinity to wild-type human partial length EGFR (R669 to V1011 residues) expressed in bacterial expression system assessed as residual binding level at 1 uM by Kinomescan method relative to control"}, "[6]": {"assay": "Clearance in mouse at 2 mg/kg, iv", "type": "ADME, organism-based", "conditions": "in vivo"}, "[7]": {"biological_target": "Misshapen-like kinase 1 (Homo sapiens) (UniProt Q8N4C8)", "assay": "Binding affinity to wild-type human partial length MINK (M1 to K312 residues) expressed in mammalian expression system assessed as residual binding level at 1 uM by Kinomescan method relative to control"}, "[8]": {"biological_target": "Mitogen-activated protein kinase 13 (Homo sapiens) (UniProt O15264)", "assay": "Binding affinity to wild-type human full length p38-delta (M1 to L365 residues) expressed in bacterial expression system assessed as residual binding level at 1 uM by Kinomescan method relative to control"}, "[9]": {"biological_target": "Ephrin type-B receptor 3 (Homo sapiens) (UniProt P54753)", "sequence (P54753 whole entry, the tested form may be a part)": "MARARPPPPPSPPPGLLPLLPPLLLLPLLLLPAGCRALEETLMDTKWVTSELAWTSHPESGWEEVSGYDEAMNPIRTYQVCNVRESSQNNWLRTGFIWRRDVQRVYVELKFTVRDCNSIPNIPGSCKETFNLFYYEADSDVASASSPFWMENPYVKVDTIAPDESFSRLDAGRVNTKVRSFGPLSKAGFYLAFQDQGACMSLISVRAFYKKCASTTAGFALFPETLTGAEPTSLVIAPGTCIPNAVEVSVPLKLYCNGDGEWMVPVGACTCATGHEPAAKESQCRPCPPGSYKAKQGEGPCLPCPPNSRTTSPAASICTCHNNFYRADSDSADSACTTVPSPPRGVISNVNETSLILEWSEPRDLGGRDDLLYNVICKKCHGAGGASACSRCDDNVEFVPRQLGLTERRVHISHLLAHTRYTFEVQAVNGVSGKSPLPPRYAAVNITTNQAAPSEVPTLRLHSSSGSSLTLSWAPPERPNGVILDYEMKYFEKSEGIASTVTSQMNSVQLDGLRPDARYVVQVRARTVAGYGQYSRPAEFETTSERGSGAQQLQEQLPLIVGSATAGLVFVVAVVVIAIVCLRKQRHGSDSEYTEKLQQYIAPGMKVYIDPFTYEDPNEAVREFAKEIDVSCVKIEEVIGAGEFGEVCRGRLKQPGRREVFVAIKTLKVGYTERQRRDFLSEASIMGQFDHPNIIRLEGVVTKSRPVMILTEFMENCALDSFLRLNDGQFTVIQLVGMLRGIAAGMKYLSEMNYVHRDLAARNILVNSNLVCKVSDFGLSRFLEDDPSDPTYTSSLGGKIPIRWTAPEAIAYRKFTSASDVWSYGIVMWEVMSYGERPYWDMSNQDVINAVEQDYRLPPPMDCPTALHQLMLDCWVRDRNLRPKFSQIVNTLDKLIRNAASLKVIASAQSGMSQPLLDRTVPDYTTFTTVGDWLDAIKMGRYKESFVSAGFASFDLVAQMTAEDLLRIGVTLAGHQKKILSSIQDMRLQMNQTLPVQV", "assay": "Binding affinity to wild-type human partial length EPHB3 (Q599 to T928 residues) expressed in bacterial expression system assessed as residual binding level at 1 uM by Kinomescan method relative to control"}, "[10]": {"biological_target": "Serine/threonine-protein kinase tousled-like 2 (Homo sapiens) (UniProt Q86UE8)", "assay": "Binding affinity to wild-type human partial length TLK2 (E424 to N749 residues) expressed in bacterial expression system assessed as residual binding level at 1 uM by Kinomescan method relative to control"}, "[11]": {"biological_target": "Myotonin-protein kinase (Homo sapiens) (UniProt Q09013)", "assay": "Binding affinity to wild-type human partial length DMPK (V47 to V415 residues) expressed in bacterial expression system assessed as residual binding level at 1 uM by Kinomescan method relative to control"}, "[12]": {"biological_target": "RAC-alpha serine/threonine-protein kinase (Homo sapiens) (UniProt P31749)", "assay": "Binding affinity to wild-type human partial length AKT1 expressed in bacterial expression system assessed as residual binding level at 1 uM by Kinomescan method relative to control"}, "[13]": {"biological_target": "cAMP-dependent protein kinase catalytic subunit beta (Homo sapiens) (UniProt P22694)", "assay": "Binding affinity to wild-type human full length PKAC-beta (M1 to F351 residues) expressed in bacterial expression system assessed as residual binding level at 1 uM by Kinomescan method relative to control", "summary_of_the_method": "(§1)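 Single-point kinome-wide KINOMEscan binding panel, test compound at 1 μM, run by the provider's standard protocol.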"}, "[14]": {"biological_target": "Ephrin type-A receptor 5 (Homo sapiens) (UniProt P54756)", "assay": "Binding affinity to wild-type human partial length EPHA5 (T627 to V930 residues) expressed in bacterial expression system assessed as residual binding level at 1 uM by Kinomescan method relative to control"}, "[15]": {"biological_target": "Cyclin-G-associated kinase (Homo sapiens) (UniProt O14976)", "assay": "Binding affinity to wild-type human partial length GAK (G13 to Y338 residues) expressed in bacterial expression system assessed as residual binding level at 1 uM by Kinomescan method relative to control"}, "[16]": {"biological_target": "Phosphatidylinositol 4,5-bisphosphate 3-kinase catalytic subunit gamma isoform (Homo sapiens) (UniProt P48736)", "assay": "Binding affinity to wild-type human partial length PIK3CG (S144 to A1102 residues) expressed in mammalian expression system assessed as residual binding level at 1 uM by Kinomescan method relative to control"}, "[17]": {"biological_target": "Tyrosine-protein kinase JAK1 (Homo sapiens) (UniProt P23458)", "assay": "Binding affinity to wild-type human partial length JAK1 JH1 catalytic domain (V856 to K1154 residues) expressed in bacterial expression system assessed as residual binding level at 1 uM by Kinomescan method relative to control"}, "[18]": {"biological_target": "NUAK family SNF1-like kinase 1 (Homo sapiens) (UniProt O60285)", "assay": "Binding affinity to wild-type human partial length ARK5 (E25 to I332 residues) expressed in bacterial expression system assessed as residual binding level at 1 uM by Kinomescan method relative to control"}, "[19]": {"biological_target": "Dual specificity protein kinase CLK4 (Homo sapiens) (UniProt Q9HAZ1)", "assay": "Binding affinity to wild-type human partial length CLK4 (R135 to K481 residues) expressed in bacterial expression system assessed as residual binding level at 1 uM by Kinomescan method relative to control"}, "[20]": {"biological_target": "Serine/threonine-protein kinase 17A (Homo sapiens) (UniProt Q9UEE5)", "sequence (Q9UEE5 whole entry, the tested form may be a part)": "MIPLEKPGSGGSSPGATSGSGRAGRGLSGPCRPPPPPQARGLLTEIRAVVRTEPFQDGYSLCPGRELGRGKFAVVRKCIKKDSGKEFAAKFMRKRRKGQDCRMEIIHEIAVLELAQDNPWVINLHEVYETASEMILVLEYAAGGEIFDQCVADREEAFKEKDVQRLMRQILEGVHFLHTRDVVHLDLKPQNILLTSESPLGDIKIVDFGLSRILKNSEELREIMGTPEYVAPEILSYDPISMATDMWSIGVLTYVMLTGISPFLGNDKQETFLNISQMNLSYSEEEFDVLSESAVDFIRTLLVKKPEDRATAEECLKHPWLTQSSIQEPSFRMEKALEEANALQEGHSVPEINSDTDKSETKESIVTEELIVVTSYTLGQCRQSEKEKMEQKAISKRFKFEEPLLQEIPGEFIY", "assay": "Binding affinity to wild-type human partial length DRAK1 (R32 to E363 residues) expressed in bacterial expression system assessed as residual binding level at 1 uM by Kinomescan method relative to control"}, "[21]": {"biological_target": "Cyclin-dependent kinase 15 (Homo sapiens) (UniProt Q96Q40)", "sequence (Q96Q40 whole entry, the tested form may be a part)": "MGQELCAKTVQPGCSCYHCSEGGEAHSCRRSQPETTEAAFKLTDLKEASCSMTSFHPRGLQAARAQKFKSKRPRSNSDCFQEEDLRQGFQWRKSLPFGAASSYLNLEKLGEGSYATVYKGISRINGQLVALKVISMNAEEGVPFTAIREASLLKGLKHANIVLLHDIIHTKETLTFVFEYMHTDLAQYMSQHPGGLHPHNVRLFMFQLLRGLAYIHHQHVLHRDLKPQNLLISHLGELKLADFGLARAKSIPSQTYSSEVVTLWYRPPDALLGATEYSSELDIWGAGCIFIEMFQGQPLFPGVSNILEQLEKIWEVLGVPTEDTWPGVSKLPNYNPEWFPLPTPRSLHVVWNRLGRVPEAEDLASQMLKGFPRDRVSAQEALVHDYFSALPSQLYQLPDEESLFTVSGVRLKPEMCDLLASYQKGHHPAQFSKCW", "assay": "Binding affinity to wild-type human full length PFTAIRE2 (M1 to W384 residues) expressed in bacterial expression system assessed as residual binding level at 1 uM by Kinomescan method relative to control", "summary_of_the_method": "as §1"}, "[22]": {"biological_target": "Platelet-derived growth factor receptor alpha (Homo sapiens) (UniProt P16234)", "assay": "Binding affinity to wild-type human partial length PDGFRA (V575 to D1002 residues) expressed in mammalian expression system assessed as residual binding level at 1 uM by Kinomescan method relative to control"}, "[23]": {"biological_target": "Mitogen-activated protein kinase 8 (Homo sapiens) (UniProt P45983)", "sequence (P45983 whole entry, the tested form may be a part)": "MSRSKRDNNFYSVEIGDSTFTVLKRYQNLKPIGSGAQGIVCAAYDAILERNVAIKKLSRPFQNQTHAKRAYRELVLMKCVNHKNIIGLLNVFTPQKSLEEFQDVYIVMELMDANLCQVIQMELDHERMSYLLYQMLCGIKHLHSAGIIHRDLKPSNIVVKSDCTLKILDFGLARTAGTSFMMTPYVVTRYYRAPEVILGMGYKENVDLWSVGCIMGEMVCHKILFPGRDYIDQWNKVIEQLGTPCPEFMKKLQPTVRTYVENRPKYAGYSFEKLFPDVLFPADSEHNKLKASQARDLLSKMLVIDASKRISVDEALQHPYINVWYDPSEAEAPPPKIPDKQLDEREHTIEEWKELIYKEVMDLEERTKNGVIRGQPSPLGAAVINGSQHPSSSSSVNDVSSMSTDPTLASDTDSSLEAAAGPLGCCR", "assay": "Binding affinity to wild-type human full length JNK1 (M1 to Q384 residues) expressed in mammalian expression system assessed as residual binding level at 1 uM by Kinomescan method relative to control", "summary_of_the_method": "as §1"}, "[24]": {"biological_target": "Cyclin-dependent kinase-like 2 (Homo sapiens) (UniProt Q92772)", "sequence (Q92772 whole entry, the tested form may be a part)": "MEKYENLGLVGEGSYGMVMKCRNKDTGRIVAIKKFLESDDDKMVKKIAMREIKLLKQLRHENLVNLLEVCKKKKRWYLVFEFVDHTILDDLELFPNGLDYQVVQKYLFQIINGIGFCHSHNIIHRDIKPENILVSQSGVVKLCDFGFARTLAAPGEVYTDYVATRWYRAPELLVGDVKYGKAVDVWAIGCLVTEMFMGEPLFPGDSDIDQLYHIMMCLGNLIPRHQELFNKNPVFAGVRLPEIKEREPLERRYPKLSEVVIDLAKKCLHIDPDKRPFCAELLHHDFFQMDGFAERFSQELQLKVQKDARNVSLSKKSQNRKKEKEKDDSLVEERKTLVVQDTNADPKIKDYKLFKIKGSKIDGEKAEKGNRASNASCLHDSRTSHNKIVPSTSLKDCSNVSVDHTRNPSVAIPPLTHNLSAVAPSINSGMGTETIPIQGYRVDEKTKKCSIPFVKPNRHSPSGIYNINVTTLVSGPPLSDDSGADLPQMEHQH", "assay": "Binding affinity to wild-type human partial length CDKL2 (M1 to D327 residues) expressed in bacterial expression system assessed as residual binding level at 1 uM by Kinomescan method relative to control"}, "[25]": {"biological_target": "Serine/threonine-protein kinase WNK2 (Homo sapiens) (UniProt Q9Y3S1)", "assay": "Binding affinity to wild-type human partial length WNK2 (V47 to D482 residues) expressed in mammalian expression system assessed as residual binding level at 1 uM by Kinomescan method relative to control"}}}
{"smiles": "C=CC(=O)Nc1cc(Nc2ncc(Cl)c(Nc3ccccc3S(=O)(=O)C(C)C)n2)c(OC)cc1N(C)CCN(C)C", "values": [{"measurement": "Activity", "setting": "[1]", "result": 93, "unit": "%"}, {"measurement": "Activity", "setting": "[2]", "result": 85, "unit": "%"}, {"measurement": "Activity", "setting": "[3]", "result": 30, "unit": "%"}, {"measurement": "Activity", "setting": "[4]", "result": 70, "unit": "%"}, {"measurement": "Activity", "setting": "[5]", "result": 0, "unit": "%"}, {"measurement": "clearance", "setting": "[6]", "result": 1.74, "unit": "L/h/kg"}, {"measurement": "Activity", "setting": "[7]", "result": 34, "unit": "%"}, {"measurement": "Activity", "setting": "[8]", "result": 100, "unit": "%"}, {"measurement": "Activity", "setting": "[9]", "result": 63, "unit": "%"}, {"measurement": "Activity", "setting": "[10]", "result": 93, "unit": "%"}, {"measurement": "Activity", "setting": "[11]", "result": 91, "unit": "%"}, {"measurement": "Activity", "setting": "[12]", "result": 98, "unit": "%"}, {"measurement": "Activity", "setting": "[13]", "result": 99, "unit": "%"}, {"measurement": "Activity", "setting": "[14]", "result": 88, "unit": "%"}, {"measurement": "Activity", "setting": "[15]", "result": 29, "unit": "%"}, {"measurement": "Activity", "setting": "[16]", "result": 98, "unit": "%"}, {"measurement": "Activity", "setting": "[17]", "result": 78, "unit": "%"}, {"measurement": "Activity", "setting": "[18]", "result": 8.1, "unit": "%"}, {"measurement": "Activity", "setting": "[19]", "result": 15, "unit": "%"}, {"measurement": "Activity", "setting": "[20]", "result": 83, "unit": "%"}, {"measurement": "Activity", "setting": "[21]", "result": 90, "unit": "%"}, {"measurement": "Activity", "setting": "[22]", "result": 83, "unit": "%"}, {"measurement": "Activity", "setting": "[23]", "result": 59, "unit": "%"}, {"measurement": "Activity", "setting": "[24]", "result": 93, "unit": "%"}, {"measurement": "Activity", "setting": "[25]", "result": 66, "unit": "%"}]}
